Where “and” joins values, the source holds several entries; their conditions need not be identical. Equal entries are not always repeated.
Test system: Fibroblast
Test: Multiplex assay against human fibroblast
Format: toxicity, cell-based
Conditions: number of replicates 2
Outline: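 Cells were classed with CellPathfinder machine-learning gating, first as Hoechst high-intensity objects or normal cells, then (normal cells) as healthy, pyknosed or fragmented nuclei, and finally (pyknosed cells) as mitotic or apoptotic. Staining of live cells at seeding used Hoechst33342, BioTracker Green Microtubule Cytoskeleton Dye, MitoTracker Red and Annexin V Alexa Fluor 680, with imaging on a CQ1 microscope at 37°C and 5% CO2 after compound addition. Tubulin, mitochondrial-mass and membrane-permeability phenotypes are per cents of healthy-nucleus cells.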

[1] = 12 h, 1 µM, compound concentration 1 uM
[2] = 12 h, 10 µM, compound concentration 10 uM
[3] = 24 h, 1 µM, compound concentration 1 uM
[4] = 24 h, 10 µM, compound concentration 10 uM
[5] = 48 h, 1 µM, compound concentration 1 uM
[6] = 48 h, 10 µM, compound concentration 10 uM

Compound: O=C1NC(=NCc2cccs2)SC1=Cc1ccc2ncccc2c1
- Population Apoptotic (%) [1]: 31% and 38%
- Population Fragmented Nuclei (%) [1]: 17% and 11%
- Population Healthy Nuclei (%) [1]: 65% and 76%
- Population Hoechst High Intensity Objects (%) [1]: 0%
- Population Membrane Permeable-Phenotype (%) [1]: 4% and 3%
- Population Mitochondria Different-Phenotype (%) [1]: 0%
- Population Mitotic Cells (%) [1]: 68% and 61%
- Population Normal (%) [1]: 100%
- Population Pyknosed Nuclei (%) [1]: 16% and 12%
- Population Tubulin-Different-Phenotype (%) [1]: 5% and 6%
- Total Cell Count [1]: 193 and 211
- Population Apoptotic (%) [2]: 50% and 51%
- Population Fragmented Nuclei (%) [2]: 13% and 9%
- Population Healthy Nuclei (%) [2]: 74% and 78%
- Population Hoechst High Intensity Objects (%) [2]: 0%
- Population Membrane Permeable-Phenotype (%) [2]: 2% and 4%
- Population Mitochondria Different-Phenotype (%) [2]: 0% and 1%
- Population Mitotic Cells (%) [2]: 50% and 48%
- Population Normal (%) [2]: 100%
- Population Pyknosed Nuclei (%) [2]: 12%
- Population Tubulin-Different-Phenotype (%) [2]: 34% and 20%
- Total Cell Count [2]: 190 and 238
- Population Apoptotic (%) [3]: 42% and 26%
- Population Fragmented Nuclei (%) [3]: 15% and 10%
- Population Healthy Nuclei (%) [3]: 66% and 72%
- Population Hoechst High Intensity Objects (%) [3]: 0%
- Population Membrane Permeable-Phenotype (%) [3]: 2% and 6%
- Population Mitochondria Different-Phenotype (%) [3]: 0%
- Population Mitotic Cells (%) [3]: 57% and 73%
- Population Normal (%) [3]: 100%
- Population Pyknosed Nuclei (%) [3]: 18% and 17%
- Population Tubulin-Different-Phenotype (%) [3]: 4% and 6%
- Total Cell Count [3]: 183 and 219
- Population Apoptotic (%) [4]: 69% and 61%
- Population Fragmented Nuclei (%) [4]: 10% and 12%
- Population Healthy Nuclei (%) [4]: 82% and 75%
- Population Hoechst High Intensity Objects (%) [4]: 0%
- Population Membrane Permeable-Phenotype (%) [4]: 4% and 2%
- Population Mitochondria Different-Phenotype (%) [4]: 1% and 3%
- Population Mitotic Cells (%) [4]: 30% and 38%
- Population Normal (%) [4]: 100% and 99%
- Population Pyknosed Nuclei (%) [4]: 6% and 12%
- Population Tubulin-Different-Phenotype (%) [4]: 26% and 23%
- Total Cell Count [4]: 191 and 241
- Population Apoptotic (%) [5]: 65% and 75%
- Population Fragmented Nuclei (%) [5]: 17% and 14%
- Population Healthy Nuclei (%) [5]: 65% and 68%
- Population Hoechst High Intensity Objects (%) [5]: 0%
- Population Membrane Permeable-Phenotype (%) [5]: 2% and 3%
- Population Mitochondria Different-Phenotype (%) [5]: 0%
- Population Mitotic Cells (%) [5]: 34% and 25%
- Population Normal (%) [5]: 99% and 100%
- Population Pyknosed Nuclei (%) [5]: 17%
- Population Tubulin-Different-Phenotype (%) [5]: 10% and 6%
- Total Cell Count [5]: 185 and 211
- Population Apoptotic (%) [6]: 73% and 62%
- Population Fragmented Nuclei (%) [6]: 15% and 11%
- Population Healthy Nuclei (%) [6]: 77% and 76%
- Population Hoechst High Intensity Objects (%) [6]: 0%
- Population Membrane Permeable-Phenotype (%) [6]: 0%
- Population Mitochondria Different-Phenotype (%) [6]: 0% and 2%
- Population Mitotic Cells (%) [6]: 26% and 37%
- Population Normal (%) [6]: 100%
- Population Pyknosed Nuclei (%) [6]: 7% and 11%
- Population Tubulin-Different-Phenotype (%) [6]: 30% and 28%
- Total Cell Count [6]: 201 and 239

Compound: c1ccc2c(-c3coc4cc(-c5ccc(N6CCNCC6)cc5)cnc34)ccnc2c1
- Population Apoptotic (%) [1]: 33% and 46%
- Population Fragmented Nuclei (%) [1]: 18%
- Population Healthy Nuclei (%) [1]: 69% and 66%
- Population Hoechst High Intensity Objects (%) [1]: 0%
- Population Mitochondria Different-Phenotype (%) [1]: 0% and 2%
- Population Mitotic Cells (%) [1]: 66% and 53%
- Population Normal (%) [1]: 100%
- Population Pyknosed Nuclei (%) [1]: 16% and 14%
- Population Tubulin-Different-Phenotype (%) [1]: 10% and 15%
- Total Cell Count [1]: 182 and 274
- Population Apoptotic (%) [2]: 68% and 73%
- Population Fragmented Nuclei (%) [2]: 15% and 7%
- Population Hoechst High Intensity Objects (%) [2]: 0%
- Population Mitochondria Different-Phenotype (%) [2]: 8% and 0%
- Population Mitotic Cells (%) [2]: 31% and 26%
- Population Normal (%) [2]: 100% and 98%
- Population Pyknosed Nuclei (%) [2]: 52% and 91%
- Population Tubulin-Different-Phenotype (%) [2]: 35% and 100%
- Total Cell Count [2]: 223 and 162
- Population Apoptotic (%) [3]: 44% and 60%
- Population Healthy Nuclei (%) [3]: 73% and 71%
- Population Hoechst High Intensity Objects (%) [3]: 0%
- Population Mitochondria Different-Phenotype (%) [3]: 0% and 2%
- Population Mitotic Cells (%) [3]: 56% and 40%
- Population Normal (%) [3]: 100%
- Population Pyknosed Nuclei (%) [3]: 12% and 11%
- Population Tubulin-Different-Phenotype (%) [3]: 15% and 9%
- Total Cell Count [3]: 195 and 271
- Population Apoptotic (%) [4]: 77% and 80%
- Population Fragmented Nuclei (%) [4]: 9%
- Population Hoechst High Intensity Objects (%) [4]: 0%
- Population Mitotic Cells (%) [4]: 22% and 19%
- Population Normal (%) [4]: 98% and 100%
- Population Pyknosed Nuclei (%) [4]: 83% and 66%
- Population Tubulin-Different-Phenotype (%) [4]: 80% and 50%
- Total Cell Count [4]: 163 and 202
- Population Apoptotic (%) [5]: 53% and 48%
- Population Fragmented Nuclei (%) [5]: 16% and 27%
- Population Healthy Nuclei (%) [5]: 76% and 63%
- Population Mitochondria Different-Phenotype (%) [5]: 0%
- Population Mitotic Cells (%) [5]: 46% and 51%
- Population Normal (%) [5]: 100% and 99%
- Population Pyknosed Nuclei (%) [5]: 6% and 8%
- Population Tubulin-Different-Phenotype (%) [5]: 10% and 11%
- Total Cell Count [5]: 208 and 323
- Population Apoptotic (%) [6]: 84% and 91%
- Population Fragmented Nuclei (%) [6]: 21%
- Population Healthy Nuclei (%) [6]: 28% and 18%
- Population Hoechst High Intensity Objects (%) [6]: 0%
- Population Mitochondria Different-Phenotype (%) [6]: 2% and 7%
- Population Mitotic Cells (%) [6]: 8%
- Population Normal (%) [6]: 99%
- Population Pyknosed Nuclei (%) [6]: 50% and 63%
- Population Tubulin-Different-Phenotype (%) [6]: 44% and 38%
- Total Cell Count [6]: 171 and 210

Compound: CS(=O)(=O)c1ccc(C(=O)Nc2cc(F)cc(COc3cc(F)c(Br)cc3CN3CC[C@H](O)C3)c2)c(Cl)c1.O=CO
- Population Apoptotic (%) [1]: 46% and 47%
- Population Fragmented Nuclei (%) [1]: 17%
- Population Healthy Nuclei (%) [1]: 64% and 60%
- Population Hoechst High Intensity Objects (%) [1]: 0%
- Population Normal (%) [1]: 99%
- Population Pyknosed Nuclei (%) [1]: 18% and 26%
- Total Cell Count [1]: 269 and 200
- Population Apoptotic (%) [2]: 67% and 54%
- Population Fragmented Nuclei (%) [2]: 20% and 17%
- Population Hoechst High Intensity Objects (%) [2]: 0%
- Population Normal (%) [2]: 100%
- Population Pyknosed Nuclei (%) [2]: 49% and 35%
- Total Cell Count [2]: 234
- Population Apoptotic (%) [3]: 56% and 57%
- Population Fragmented Nuclei (%) [3]: 20% and 17%
- Population Healthy Nuclei (%) [3]: 65% and 63%
- Population Hoechst High Intensity Objects (%) [3]: 0%
- Population Normal (%) [3]: 100%
- Population Pyknosed Nuclei (%) [3]: 19%
- Total Cell Count [3]: 284 and 204
- Population Apoptotic (%) [4]: 88% and 75%
- Population Fragmented Nuclei (%) [4]: 11%
- Population Healthy Nuclei (%) [4]: 42% and 51%
- Population Hoechst High Intensity Objects (%) [4]: 0%
- Population Normal (%) [4]: 99% and 100%
- Population Pyknosed Nuclei (%) [4]: 44% and 36%
- Total Cell Count [4]: 134 and 230
- Population Apoptotic (%) [5]: 74% and 71%
- Population Fragmented Nuclei (%) [5]: 25%
- Population Healthy Nuclei (%) [5]: 66% and 65%
- Population Hoechst High Intensity Objects (%) [5]: 0%
- Population Normal (%) [5]: 100%
- Population Pyknosed Nuclei (%) [5]: 8%
- Total Cell Count [5]: 319 and 223
- Population Apoptotic (%) [6]: 93% and 90%
- Population Fragmented Nuclei (%) [6]: 18% and 10%
- Population Healthy Nuclei (%) [6]: 22% and 39%
- Population Hoechst High Intensity Objects (%) [6]: 0%
- Population Normal (%) [6]: 100% and 98%
- Population Pyknosed Nuclei (%) [6]: 58% and 50%
- Total Cell Count [6]: 102 and 177

Compound: CNS(=O)(=O)c1ccc(N(C)C)c(Nc2ncnc3cc(OC)c(OC)cc23)c1
- Population Apoptotic (%) [1]: 40% and 34%
- Population Fragmented Nuclei (%) [1]: 11% and 10%
- Population Healthy Nuclei (%) [1]: 55% and 63%
- Population Hoechst High Intensity Objects (%) [1]: 0%
- Population Membrane Permeable-Phenotype (%) [1]: 4% and 6%
- Population Mitochondria Different-Phenotype (%) [1]: 0%
- Population Mitotic Cells (%) [1]: 60% and 65%
- Population Normal (%) [1]: 100%
- Population Pyknosed Nuclei (%) [1]: 33% and 26%
- Population Tubulin-Different-Phenotype (%) [1]: 9% and 6%
- Total Cell Count [1]: 136 and 169
- Population Apoptotic (%) [2]: 41% and 28%
- Population Fragmented Nuclei (%) [2]: 13% and 8%
- Population Healthy Nuclei (%) [2]: 61% and 67%
- Population Hoechst High Intensity Objects (%) [2]: 0%
- Population Membrane Permeable-Phenotype (%) [2]: 4% and 6%
- Population Mitochondria Different-Phenotype (%) [2]: 1%
- Population Mitotic Cells (%) [2]: 58% and 71%
- Population Normal (%) [2]: 99% and 100%
- Population Pyknosed Nuclei (%) [2]: 24% and 23%
- Population Tubulin-Different-Phenotype (%) [2]: 22% and 16%
- Total Cell Count [2]: 206 and 246
- Population Apoptotic (%) [3]: 37% and 46%
- Population Fragmented Nuclei (%) [3]: 11% and 13%
- Population Healthy Nuclei (%) [3]: 54% and 60%
- Population Hoechst High Intensity Objects (%) [3]: 0%
- Population Membrane Permeable-Phenotype (%) [3]: 2% and 8%
- Population Mitochondria Different-Phenotype (%) [3]: 0% and 2%
- Population Mitotic Cells (%) [3]: 62% and 53%
- Population Normal (%) [3]: 99%
- Population Pyknosed Nuclei (%) [3]: 33% and 25%
- Population Tubulin-Different-Phenotype (%) [3]: 8% and 10%
- Total Cell Count [3]: 136 and 162
- Population Apoptotic (%) [4]: 56% and 43%
- Population Fragmented Nuclei (%) [4]: 11% and 10%
- Population Healthy Nuclei (%) [4]: 66% and 71%
- Population Hoechst High Intensity Objects (%) [4]: 0%
- Population Membrane Permeable-Phenotype (%) [4]: 7% and 2%
- Population Mitochondria Different-Phenotype (%) [4]: 2%
- Population Mitotic Cells (%) [4]: 43% and 56%
- Population Normal (%) [4]: 100% and 99%
- Population Pyknosed Nuclei (%) [4]: 22% and 17%
- Population Tubulin-Different-Phenotype (%) [4]: 20% and 12%
- Total Cell Count [4]: 207 and 220
- Population Apoptotic (%) [5]: 53% and 68%
- Population Fragmented Nuclei (%) [5]: 20% and 18%
- Population Healthy Nuclei (%) [5]: 59% and 65%
- Population Hoechst High Intensity Objects (%) [5]: 0%
- Population Membrane Permeable-Phenotype (%) [5]: 10% and 7%
- Population Mitochondria Different-Phenotype (%) [5]: 1%
- Population Mitotic Cells (%) [5]: 46% and 31%
- Population Normal (%) [5]: 99% and 100%
- Population Pyknosed Nuclei (%) [5]: 19% and 15%
- Population Tubulin-Different-Phenotype (%) [5]: 15% and 8%
- Total Cell Count [5]: 154 and 185
- Population Apoptotic (%) [6]: 62% and 75%
- Population Fragmented Nuclei (%) [6]: 17% and 14%
- Population Healthy Nuclei (%) [6]: 68% and 78%
- Population Hoechst High Intensity Objects (%) [6]: 0%
- Population Membrane Permeable-Phenotype (%) [6]: 6% and 3%
- Population Mitochondria Different-Phenotype (%) [6]: 2% and 3%
- Population Mitotic Cells (%) [6]: 37% and 25%
- Population Normal (%) [6]: 99% and 100%
- Population Pyknosed Nuclei (%) [6]: 14% and 7%
- Population Tubulin-Different-Phenotype (%) [6]: 12% and 11%
- Total Cell Count [6]: 193 and 207

Reference: ChEMBL document CHEMBL5303300, “EUbOPEN Chemogenomics Library - Multiplex” (2023)
